Source: ChEMBL document CHEMBL1789904, “Imaging of Plasmodium liver stages to drive next-generation antimalarial drug discovery” (Science, 2011)

Test system: Plasmodium yoelii
Assay: NOVARTIS: Antimalarial liver stage activity measured as reduction in Plasmodium yoelii schizont area in HepG2-A16-CD81 cells by immuno-fluorescence, and median schizont size at 10uM compound concentration
Type: functional, organism-based
Conditions: for IC50: Plasmodium yoelii, HepG2-A16-CD81
Summary of the method: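 Host and parasite nuclei stained with Hoechst 33342, parasites with αPyHSP70 antibody; 25 images per well by high-content imaging; median parasite (schizont) area measured by automated image analysis, ~50 schizonts per experiment, two or more independent experiments.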

| Compound | Schizont size [um] | IC50 [nM] |
| --- | --- | --- |
| COc1ccc(C2Sc3ccccc3N=C3C2=C(O)c2ccccc23)cc1 (configuration not stated) | 39.14 | 706 |
| CCCn1c(-c2cccc(Br)c2)nc2ccccc21 | 198.63 | > 8910 |
| COc1cc(C(=O)Nc2ccc3nc4n(c(=O)c3c2)CCCCC4)cc(OC)c1OC | – | > 10000 |
| Cc1oc2c(c1C(=O)NC1CCS(=O)(=O)C1)C(=O)c1ccccc1C2=O (configuration not stated) | 17.54 | 2.29 |
| O=C(Cc1ccccc1)NC(c1ccc(Cl)cc1)c1ccc2cccnc2c1O (configuration not stated) | 17.33 | 190 |
| CCOC(=O)c1cnc2c3c(ccc2c1O)CCCC3 | 26.2 | 10.8 |
| COc1cccc(Nc2nc(NCCO)c3ccccc3n2)c1.Cl | 54.9 | 62.3 |
| CCCCCCN(C(=O)COc1ccccc1)C(CC)c1nc2ccccc2c(=O)n1-c1cccc(Cl)c1 (configuration not stated) | – | > 10000 |
| COc1ccc2[nH]c3ccccc3c(=O)c2c1 | 30.27 | 135 |
| O=C(NC1CC1)C1CCN(c2cccc3c2C(=O)N(Cc2cccc(C(F)(F)F)c2)C3=O)CC1 | 24.01 | 29.3 |
| CCCCN(CCCC)S(=O)(=O)c1ccc(NC(=O)c2ccco2)cc1 | 35.28 | 377 |
| O=C(Nc1ccc(-c2nc3ccccc3[nH]2)cc1)c1ccc(-c2ccc(Cl)cc2)o1 | – | 6650 |
| CC(=O)N(C)C1=C(N2CCCC2)C(=O)c2ccccc2C1=O | 123.79 | 4950 |
| O=C(Nc1ccc2oc(-c3cccc4ccccc34)nc2c1)c1ccc([N+](=O)[O-])o1 | 13.99 | 72.5 |
| O=C(C1CC1)N1CCc2cc(Br)cc(S(=O)(=O)N3CCCC3)c21 | 164.5 | > 10000 |
| CCCCOc1ccc(C2C3CCCC=C3C(C#N)=C(N)C2(C#N)C#N)cc1 (configuration not stated) | 213.66 | > 10000 |
| CCOc1ccc(CN(C(=O)COc2ccc(Cl)cc2)C(C)CCCN(CC)CC)cc1.O=C(O)C(F)(F)F (configuration not stated) | 55.32 | 20.4 |

| Compound | Schizont size [um] | IC50 [nM] |
| --- | --- | --- |
| Cc1cccc(C(=O)NCc2nnc(S)n2-c2cccc(C(F)(F)F)c2)c1 | 210.73 | > 10000 |
| CCOC(=O)c1c(NC(C)=O)sc2c1CCN(C(C)C)C2 | 93.21 | 3010 |
| CCc1ccccc1NC(C)=O | 188.81 | > 10000 |
| C[C@@H]1C[C@@H]([C@H](O)CC2CC(=O)NC(=O)C2)C(=O)[C@@H](C)C1 [CYCLOHEXIMIDE] | 14.61 | 78.1 |
| C1CCC(NP2(NC3CCCCC3)=NP(NC3CCCCC3)(NC3CCCCC3)=NP(NC3CCCCC3)(NC3CCCCC3)=N2)CC1 | 33.82 | 18.6 |
| S=C(NN=Cc1ccccn1)NC1CC2CC1C1C=CCC21 (configuration not stated) | 27.45 | 25.6 |
| c1ccc2c(NCCc3c[nH]cn3)c3ccccc3nc2c1 | 110.22 | 706 |
| Cc1nc2ccc(NC(=O)C3CC3)cc2c(=O)n1Cc1ccc(Cl)cc1 | – | > 10000 |
| O=C(NC1CC1)c1ccc(CSCc2ccccc2Cl)o1 | 26.09 | 140 |
| O=C(Nc1c2ccccc2nc2ccccc12)c1cc(Cl)ccc1O | 43.52 | 181 |
| Cc1c(Cl)cccc1N1C(=O)C2C3c4ccccc4C(c4ccccc43)C2C1=O (configuration not stated) | 158.75 | > 10000 |
| Cc1ccc(Nc2nc3c(N)nnc(N)c3nc2Nc2ccc(C)cc2)cc1 | 50.31 | 488 |
| CN(C)c1cc[n+](CC(=O)Nc2ccc(Cl)cc2)cc1.[Cl-] | 69.62 | 584 |
| CCCC1(CCC)NC(=S)N(c2ccc(C)c(C)c2)N1 | 233.59 | > 10000 |
| CCOc1ccc(Nc2nc(NCc3ccccc3)c3ccccc3n2)cc1.Cl | 23.69 | 480 |
| c1ccc(CNc2nc(Nc3ccccc3)nc3ccccc23)cc1 | 29.85 | 153 |
